Consider one compound from ChEMBL document CHEMBL4350976, “Sequence modification of heptapeptide selected by phage display as homing device for HT-29 colon cancer cells to improve the anti-tumour activity of drug delivery systems” (Eur J Med Chem, 2019).

Where a SMILES comes first, the peptide text is derived from it. The star is where a group is joined. X1 = COc1cccc2c1C(=O)c1c(O)c3c(c(O)c1C2=O)C[C@@](O)(/C(C)=N/OCC(=O)*)C[C@@H]3O[C@H]1C[C@H](N)[C@H](O)[C@H](C)O1

Series [1] can be described thus: Drug metabolism in rat liver lysosomes homogenate assessed as increase in Dau = Aoa-Leu-OH metabolite formation at 0.05 ug/ul after 1 hr by LC-MS analysis. It counts as ADME, subcellular, Lysosome. To be noted: tissue homogenate. The method in brief:
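Conjugates and rat liver lysosomal homogenate were each used at 0.05 µg/µL. Samples were taken at 0, 1, 3, 6 and 24 h. Metabolites were identified by LC-MS on a C18 column with a formic acid/acetonitrile gradient.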

Series [2] has as its system CT26.WT. The series can be described thus: Cytostatic activity against mouse CT26.WT cells preincubated for 24 hrs under serum free condition followed by compound washout and further incubation for 48 hrs in presence of serum by MTT assay. The format is functional, cell-based. An outline of the steps:
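Cells were grown at 37 °C in 5% CO2 in medium with 10% heat-inactivated FBS (20% for OVCAR-3) plus penicillin/streptomycin. The medium was RPMI-1640 for most lines, DMEM for U-87 MG and MRC-5, and IMDM for PE/CA-PJ lines. Seeding was 3×10^3–10×10^3 cells per well. Cells had 24 h compound exposure, a wash, and 48 h further culture. Read-out was MTT, normalized to untreated cells and fitted by nonlinear regression for IC50.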
For orientation: Tetrazolium dyes change colour on reduction, which living cells bring about.

Series [3] has as its system MCF7. Nature of the series: Potency index, ratio of compound IC50 to Daunomycin IC50 for human MCF7 cells preincubated for 24 hrs under serum free condition followed by compound washout and further incubation for 48 hrs in presence of serum by MTT assay. The format is functional.
Series [4] deals with MDA-MB-231. Nature of the series: Potency index, ratio of compound IC50 to Daunomycin IC50 for human MDA-MB-231 cells preincubated for 24 hrs under serum free condition followed by compound washout and further incubation for 48 hrs in presence of serum by MTT assay. It counts as functional.
For series [5], the system named is WiDr. The series can be described thus: Potency index, ratio of compound IC50 to Daunomycin IC50 for human WiDr cells preincubated for 24 hrs under serum free condition followed by compound washout and further incubation for 48 hrs in presence of serum by MTT assay. The format is functional.
Series [6] in a line: Potency index, ratio of compound IC50 to Daunomycin IC50 for human M24 cells preincubated for 24 hrs under serum free condition followed by compound washout and further incubation for 48 hrs in presence of serum by MTT assay. The format is functional.
The subject of series [7] is HT-29. Nature of the series: Antitumor activity against human HT-29 cells xenografted in SCID mouse assessed as decrease in number of Ki-67 positive cells measured as proliferation index at 38.3 mg/kg, ip administered thrice in first week (on days 13, 16, 20, 23 and 27) and twice in second week starting from 13 days post inoculation measured at day 30 post inoculation by KI-67-staining based light microscopic analysis (reference value: 100%). Also on record: scale not given: the % may be the effect or the level left. It counts as functional. An outline of the steps:
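Tumours from the SCID HT-29 orthotopic study were formalin-fixed and paraffin-embedded, cut at 2 µm, and given citrate pH 6 retrieval at 98 °C for 40 min. They were stained with anti-human Ki-67 (1:40, 1 h RT), then a biotinylated link, HRP polymer and AEC. Ki-67+ cells were counted in 5 fields per tumour at 40× magnification. The proliferation index is the % positive cells.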

The nature of series [8]: Stability in 2.5% fetal bovine serum containing medium at 30 uM measured after 24 hrs by LC/MS analysis. It counts as ADME, cell-free, Bos taurus. The note with it: cattle. The method in brief:
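Conjugates (30 μM) were incubated at 37 °C in medium containing 2.5% FBS. Samples were taken at 0, 3, 6 and 24 h, quenched with acetic acid, lyophilised, desalted on C18 spin columns and analysed by LC-MS. Cleavage products were identified by mass.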

For the compound `COc1cccc2c1C(=O)c1c(O)c3c(c(O)c1C2=O)C[C@@](O)(/C(C)=N/OCC(=O)N[C@@H](CC(C)C)C(=O)N[C@@H](CCCNC(=N)N)C(=O)N[C@@H](CCCNC(=N)N)C(=O)N[C@@H](Cc1ccc(O)cc1)C(=O)N[C@H](C(=O)N[C@@H](Cc1cnc[nH]1)C(=O)N[C@@H](CC(C)C)C(=O)N[C@@H](Cc1ccccc1)C(=O)N[C@@H](Cc1ccc(O)cc1)C(=O)N[C@@H](C)C(=O)N[C@H](C(N)=O)[C@@H](C)O)C(C)C)C[C@@H]3O[C@H]1C[C@H](N)[C@H](O)[C@H](C)O1` (X1-LRRYVHLFYAT-NH2), in series [1], the Drug metabolism result is “Metabolite_Detected”. Further, the IC50 (usually the concentration that gives 50% inhibition) in series [2] worked out at 8.3 µM. Besides, the “Ratio IC50” value in series [3] is 38.8; in series [4] it was 86.6; in series [5] it was 62.8; in series [6], 61.7. For the same compound, in series [7], the Activity amounted to 58%. For the same compound, the Stability result in series [8] is recorded as “Stable”.
